Marks after values point to notes of the source that are not given here. Values belong to the compound of their own block, whether it stands above or below them.
Tests used:
[1] = Photolysis quantum yields; type: physicochemical; conditions: for Photochemical reactivity: photolysis in unbuffered H2O; for Φdis, disappearance quantum yield (pHP acetates) / Φdis, disappearance quantum yield (pHP diethyl phosphates): λ = 300 nm; for Φdis, disappearance quantum yield (pHP acetates): 20% aq CH3CN or DMSO
Procedure, shortened: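 Caged compound (1–9 mmol/L) plus internal standard (caffeine or 4-acetamidophenol) in water, buffer or solvent, in a quartz tube. Irradiated in a Rayonet carousel (two 15 W, 3000 Å Hg lamps), with ferrioxalate actinometry. Aliquots taken every 30 s up to 5 min, diluted and run on C18 LC-MS (water/methanol gradient with ammonium formate/formic acid), three injections each. Quantitation used calibration curves; Φ = concentration change / photons absorbed. 1H NMR in D2O confirmed products.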

[2] = Laser flash photolysis / femtosecond pump-probe spectroscopy; type: physicochemical
Procedure, shortened: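 Pump: 266 nm pulses (frequency-doubled 532 nm NOPA output from a 775 nm Ti/Sa laser), 1 μJ, <150 fs. Probe: supercontinuum from a CaF2 plate, 270–690 nm. Sample flowed through a 0.4 mm cell with a 0.2 mm spot. Probe and reference were read on photodiode arrays; cross-correlation <100 fs. Data to 50 ps were chirp-corrected, and 3–6 scans of 400 shots/point were averaged.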

[3] = cited from earlier work
[4] = Stern-Volmer quenching with sorbate; type: physicochemical; conditions: unbuffered 18 MΩ Ultrapure H2O; from KSV with kq assumed kdiff ~ 7.2 × 10^9 s^−1
Procedure, shortened: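 pHP GABA (0.001–0.01 mol/L) was diluted with potassium sorbate quencher (0–0.1 mol/L) and photolysed under the quantum-yield conditions (Rayonet, 3000 Å, LC-MS quantitation of GABA release). KSV came from Φ0/Φ vs [Q]. Triplet lifetime was obtained from KSV, taking kq as the diffusion rate in water.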

[5] = λ = 300 nm, reported earlier, for comparison, cited from earlier work
[6] = Stability to aqueous hydrolysis; type: physicochemical; conditions: compared with other pHP phosphates
[7] = 300 nm, pH 5.0, ammonium acetate (0.01 mol/L), buffered CH3CN–H2O
[8] = 300 nm, pH 7.3, HEPES (0.01 mol/L) and LiClO4 (0.1 mol/L)
[9] = 300 nm, pH 8.2, HEPES (0.01 mol/L) and LiClO4 (0.1 mol/L)
[10] = unbuffered 18 MΩ Ultrapure H2O, conversion <2%
[11] = unbuffered H2O, singlet λmax ~ 315 nm
[12] = unbuffered H2O with acetonitrile (5%) added to dissolve the ester
[13] = unbuffered CH3CN–H2O (1:1), conversion <2%

Φapp, quantum yield for the appearance of GABA [1, 7]: 0.20
Φapp, quantum yield for the appearance of rearranged acid [1, 7]: 0.18
Φdis, quantum yield for the disappearance of pHP GABA [1, 7]: 0.21
Φapp, quantum yield for the appearance of GABA [1, 8]: 0.20
Φapp, quantum yield for the appearance of rearranged acid [1, 8]: 0.20
Φdis, quantum yield for the disappearance of pHP GABA [1, 8]: 0.21
Φapp, quantum yield for the appearance of GABA [1, 9]: 0.09
Φapp, quantum yield for the appearance of rearranged acid [1, 9]: 0.06
Φdis, quantum yield for the disappearance of pHP GABA [1, 9]: 0.09
Φapp, quantum yield for the appearance of GABA [1, 10]: 0.19
Φapp, quantum yield for the appearance of rearranged acid [1, 10]: 0.16
Φdis, quantum yield for the disappearance of pHP GABA [1, 10]: 0.20
Compound: NCCCC(=O)OCC(=O)c1ccc(O)cc1.O=C(O)C(F)(F)F [Compound 1, 4-(2-(4-Hydroxyphenyl)-2-oxoethoxy)-4-oxobutan-1-aminium-2,2,2-trifluoroacetate]
k2, rate constant for triplet decay ([2]; unbuffered H2O): 3.0 ^c 109 s^−1
k1, rate constant for triplet rise [2, 11]: 4.4 1011 s^−1

Compound: CC(=O)c1ccc(O)cc1 [Compound 1d, p-hydroxyacetophenone, reference compound]
Reduction of pKa of the excited triplet state relative to ground-state pKa [3]: about 4.3 pKa units

Φapp, quantum yield for the appearance of GABA [1, 10]: 0.06
Compound: COc1cc(C(=O)COC(=O)CCCN)ccc1O.O=C(O)C(F)(F)F [Compound 2, 4-(2-(4-Hydroxy-3-methoxyphenyl)-2-oxoethoxy)-4-oxobutan-1-amonium-2,2,2-trifluoroacetate]
k2, rate constant for triplet decay ([2]; unbuffered H2O): 1.3 109 s^−1
k1, rate constant for triplet rise [2, 11]: 2.2 1011 s^−1

Φapp, quantum yield for the appearance of GABA [1, 10]: 0.03
Φdis, quantum yield for the disappearance of pHP GABA [1, 10]: 0.03
Compound: COc1cc(C(=O)COC(=O)CCCN)cc(OC)c1O.O=C(O)C(F)(F)F [Compound 3, 4-(2-(4-Hydroxy-3,5-dimethoxyphenyl)-2-oxoethoxy)-4-oxobutan-1-amonium-2,2,2-trifluoroacetate]
k1, rate constant for triplet rise [2, 12]: 2.7 1011 s^−1
k2, rate constant for triplet decay [2, 12]: 2.8 ^d 109 s^−1

Compound: NCCCC(=O)OCC(=O)c1ccc(O)c(O)c1.O=C(O)C(F)(F)F [Compound 4, 4-(2-(3,4-Dihydroxyphenyl)-2-oxoethoxy)-4-oxobutan-1-aminium-2,2,2-trifluoroacetate]
Photochemical reactivity [1]: Note: NA, not available. All runs were low conversions to products (<2%). Standard deviations are <±0.02. 3-NO2 (12), 3-OH (4), and 2-OH (5) did not react under these conditions and are omitted. Unbuffered 18 MΩ Ultrapure H2O was used.

Compound: NCCCC(=O)OCC(=O)c1ccc(O)cc1O.O=C(O)C(F)(F)F [Compound 5, 4-(2-(2,4-Dihydroxyphenyl)-2-oxoethoxy)-4-oxobutan-1-aminium-2,2,2-trifluoroacetate]
Photochemical reactivity [1]: Note: NA, not available. All runs were low conversions to products (<2%). Standard deviations are <±0.02. 3-NO2 (12), 3-OH (4), and 2-OH (5) did not react under these conditions and are omitted. Unbuffered 18 MΩ Ultrapure H2O was used.

Φapp, quantum yield for the appearance of GABA [1, 8]: 0.16
Φapp, quantum yield for the appearance of rearranged acid [1, 8]: 0.13
Φdis, quantum yield for the disappearance of pHP GABA [1, 8]: 0.15
Φapp, quantum yield for the appearance of GABA [1, 9]: 0.08
Φapp, quantum yield for the appearance of rearranged acid [1, 9]: 0.06
Φdis, quantum yield for the disappearance of pHP GABA [1, 9]: 0.08
Φapp, quantum yield for the appearance of GABA [1, 10]: 0.14
Φapp, quantum yield for the appearance of rearranged acid [1, 10]: 0.13
Φdis, quantum yield for the disappearance of pHP GABA [1, 10]: 0.15
Compound: Cc1cc(C(=O)COC(=O)CCCN)ccc1O.O=C(O)C(F)(F)F [Compound 6, 4-(2-(4-Hydroxy-3-methylphenyl)-2-oxoethoxy)-4-oxobutan-1-aminium-2,2,2-trifluoroacetate]

Φapp, quantum yield for the appearance of GABA [1, 8]: 0.17
Φapp, quantum yield for the appearance of rearranged acid [1, 8]: 0.15
Φdis, quantum yield for the disappearance of pHP GABA [1, 8]: 0.17
Φapp, quantum yield for the appearance of GABA [1, 9]: 0.11
Φapp, quantum yield for the appearance of rearranged acid [1, 9]: 0.09
Φdis, quantum yield for the disappearance of pHP GABA [1, 9]: 0.11
Φapp, quantum yield for the appearance of GABA [1, 10]: 0.14
Φapp, quantum yield for the appearance of rearranged acid [1, 10]: 0.13
Φdis, quantum yield for the disappearance of pHP GABA [1, 10]: 0.15
Compound: Cc1cc(C(=O)COC(=O)CCCN)cc(C)c1O.O=C(O)C(F)(F)F [Compound 8, 4-(2-(4-Hydroxy-3,5-dimethylphenyl)-2-oxoethoxy)-4-oxobutan-1-aminium-2,2,2-trifluoroacetate]

Compound: NCCCC(=O)OCC(=O)c1ccc(O)c(C(=O)O)c1.O=C(O)C(F)(F)F [Compound 9, 4-(2-(3-Carboxy-4-hydroxyphenyl)-2-oxoethoxy)-4-oxobutan-1-aminium-2,2,2-trifluoroacetate]
k2, rate constant for triplet decay ([2]; unbuffered H2O): 1.0 109 s^−1
k1, rate constant for triplet rise [2, 11]: 2.1 1011 s^−1

Compound: COC(=O)c1cc(C(=O)COC(=O)CCCN)ccc1O.O=C(O)C(F)(F)F [Compound 10, 4-(2-(4-Hydroxy-3-(methoxycarbonyl)phenyl)-2-oxoethoxy)-4-oxobutan-1-aminium-2,2,2-trifluoroacetate]
k2, rate constant for triplet decay ([2]; unbuffered H2O): 1.3 109 s^−1
k1, rate constant for triplet rise [2, 11]: 3.2 1011 s^−1

Compound: NCCCC(=O)OCC(=O)c1ccc(O)c(C(N)=O)c1.O=C(O)C(F)(F)F [Compound 11, 4-(2-(3-Carbamoyl-4-hydroxyphenyl)-2-oxoethoxy)-4-oxobutan-1-aminium-2,2,2-trifluoroacetate]
k2, rate constant for triplet decay ([2]; unbuffered H2O): 2.2 109 s^−1

Compound: NCCCC(=O)OCC(=O)c1ccc(O)c([N+](=O)[O-])c1.O=C(O)C(F)(F)F [Compound 12, 4-(2-(4-Hydroxy-3-nitrophenyl)-2-oxoethoxy)-4-oxobutan-1-aminium-2,2,2-trifluoroacetate]
Photochemical reactivity [1]: Note: NA, not available. All runs were low conversions to products (<2%). Standard deviations are <±0.02. 3-NO2 (12), 3-OH (4), and 2-OH (5) did not react under these conditions and are omitted. Unbuffered 18 MΩ Ultrapure H2O was used.

Φapp, quantum yield for the appearance of GABA [1, 7]: 0.13
Φapp, quantum yield for the appearance of rearranged acid [1, 7]: 0.19
Φdis, quantum yield for the disappearance of pHP GABA [1, 7]: 0.21
Φapp, quantum yield for the appearance of GABA [1, 13]: 0.35
Φapp, quantum yield for the appearance of rearranged acid [1, 13]: 0.39
Φdis, quantum yield for the disappearance of pHP GABA [1, 13]: 0.42
Compound: N#Cc1cc(C(=O)COC(=O)CCCN)ccc1O.O=C(O)C(F)(F)F [Compound 13, 4-(2-(3-Cyano-4-hydroxyphenyl)-2-oxoethoxy)-4-oxobutan-1-aminium-2,2,2-trifluoroacetate]
τ^3, triplet lifetime [4]: 40.5 10^−9s

Compound: CC(=O)OCC(=O)c1ccc(O)cc1 [Compound 24, 2-(4-Hydroxyphenyl)-2-oxoethyl acetate]
Φdis, disappearance quantum yield (parent pHP acetate) ([5]; 20% aq CH3CN or DMSO): 0.30

Φdis, disappearance quantum yield (pHP acetates) [1]: 0.17
Compound: CC(=O)OCC(=O)c1ccc(O)cc1C#N [Compound 25, 2-(2-Cyano-4-hydroxyphenyl)-2-oxoethyl acetate]

Φdis, disappearance quantum yield (pHP acetates) [1]: 0.08
Compound: CC(=O)OCC(=O)c1ccc(O)c(C#N)c1 [Compound 26, 2-(3-Cyano-4-hydroxyphenyl)-2-oxoethyl acetate]

Compound: CCOP(=O)(OCC)OCC(=O)c1ccc(O)cc1 [Compound 27, Diethyl (2-(4-hydroxyphenyl)-2-oxoethyl) phosphate]
Φdis, disappearance quantum yield (parent pHP diethyl phosphate) ([5]; 50% aq CH3CN): 0.40

Compound: CCOP(=O)(OCC)OCC(=O)c1ccc(O)c(OC)c1 [Compound 28, Diethyl (2-(4-hydroxy-3-methoxyphenyl)-2-oxoethyl) phosphate]
Φdis, disappearance quantum yield (pHP diethyl phosphates) ([1]; 50% aq CH3CN): 0.39

Compound: CCOP(=O)(OCC)OCC(=O)c1cc(OC)c(O)c(OC)c1 [Compound 29, Diethyl (2-(4-hydroxy-3,5-dimethoxyphenyl)-2-oxoethyl) phosphate]
Φdis, disappearance quantum yield (pHP diethyl phosphates) ([1]; 50% aq CH3CN): 0.44 ^d
Φdis, disappearance quantum yield ([1]; λ = 350 nm, 50% aq CH3CN): d Φdis = 0.13 at λ = 350 nm.

Compound: CCOP(=O)(OCC)OCC(=O)c1ccc(O)cc1OC [Compound 30, Diethyl (2-(4-hydroxy-2-methoxyphenyl)-2-oxoethyl) phosphate]
Stability to aqueous hydrolysis (qualitative) [6]: less stable to aqueous hydrolysis
Φdis, disappearance quantum yield (pHP diethyl phosphates) ([1]; 50% aq CH3CN): 0.59

Compound: CCOP(=O)(OCC)OCC(=O)c1c(OC)cc(O)cc1OC [Compound 31, Diethyl (2-(4-hydroxy-2,6-dimethoxyphenyl)-2-oxoethyl) phosphate]
Stability to aqueous hydrolysis (qualitative) [6]: less stable to aqueous hydrolysis
Φdis, disappearance quantum yield (pHP diethyl phosphates) ([1]; 50% aq CH3CN): 0.69

Compound: CCOP(=O)(OCC)OCC(=O)c1ccc(O)c(C(C)=O)c1 [Compound 32, 2-(3-Acetyl-4-hydroxyphenyl)-2-oxoethyl diethyl phosphate]
Φdis, disappearance quantum yield (pHP diethyl phosphates) ([1]; 50% aq CH3CN): 0.03

Compound: p-hydroxyphenacyl [pHP]
Triplet energy of the conjugate base ([3]; conjugate base of pHP): 61.2 kcal/mol
Triplet energy ([3]; un-ionized pHP): 71.6 kcal/mol

From article PMC3891043 (Canadian journal of chemistry, 2011)
